Measured values reported in ChEMBL document CHEMBL1135970, “Identification of a pharmacophore for thrombopoietic activity of small, non-peptidyl molecules. 1. Discovery and optimization of salicylaldehyde thiosemicarbazone thrombopoietin mimics” (J Med Chem, 2002).

Legend:
Homo sapiens = species on record: Homo sapiens; experiment: Thrombopoietin efficacy in human bone marrow cultures was reported; format: functional
[1] = Compound was evaluated for the expression of luciferase activity in BAF3/TPO-Rluc cell line; format: functional, cell-based; settings: Homo sapiens, BAF-3/TPO-Rluc
Summary of the method: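 BAF3/TPO-Rluc cells at (1 × 10⁵)/mL, starved of IL-3 overnight, in growth medium with 0.5% v/v FBS and 30 µM ZnCl₂. Incubated with compound (0.32% DMSO final) or rhuTPO for 3 h at 37 °C, 5% CO₂. Luciferase activity read on a luminometer; each point is the mean of triplicate assays.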

Row | Compound | TPO(max) (Homo sapiens) | EC50 [1]
1 | Cc1ccc(-c2cccc(/C=N/N=C(\S)Nc3cccc(C(=O)O)c3)c2O)cc1C | 90% | 
2 | O=C(O)c1ccc(N/C(S)=N/N=C/c2cc(Cl)cc(Cl)c2O)cc1 | 30% | 350 nM
3 | O=C(O)c1ccc(N/C(S)=N/N=C/c2cccc(-c3cccc(C(F)(F)F)c3)c2O)cc1 | 100% | 
4 | O=S(=O)(O)c1ccc(N/C(S)=N/N=C/c2cc(Cl)cc(Cl)c2O)cc1 | 29% | 260 nM
5 | Cc1cc(Cl)ccc1/N=C(\S)N/N=C/c1cc(Cl)cc(Cl)c1O | 30% | 5600 nM
6 | Cc1ccc(-n2[nH]c(C)c(/N=N/c3c(O)cc(S(=O)(=O)O)c4ccccc34)c2=O)cc1C | 100% | 40 nM
